# Reference: ChEMBL document CHEMBL4616694, “Selective Covalent Targeting of Mutated EGFR(T790M) with Chlorofluoroacetamide-Pyrimidines” (ACS Med Chem Lett, 2020)
# Active and inactive are the calls of the source. The calls are words filed in the database; no cut-off is given here.
# What was measured:
# NCI-H1975 = assay: Antiproliferative activity against human NCI-H1975 cells harboring EGFR L858R/T790M mutant assessed as reduction in cell viability measured after 72 hrs by WST assay; format: functional, cell-based; details: NCI-H1975, 72 h
# NCI-H292 = assay: Antiproliferative activity against human NCI-H292 cells expressing wild type EGFR assessed as reduction in cell viability measured after 72 hrs by WST assay; format: functional, cell-based; details: NCI-H292, 72 h
# [1] = Selectivity index, ratio of IC50 for human NCI-H292 cells expressing wild type EGFR assessed as reduction in cell viability measured after 72 hrs by MTT assay to IC50 for human NCI-H1975 cells harboring EGFR L858R/T790M mutant assessed as reduction in cell viability measured after 72 hrs by MTT assay; format: functional
# [2] = Half life of compound in phosphate buffer at pH 7.4 and 37 degree C under neutral aqueous condition in presence of excess glutathione; format: physicochemical; details: phosphate buffer with excess glutathione
# In short: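 Compound was incubated with excess glutathione under neutral aqueous conditions (pH 7.4, 37 °C), and half-reaction time was determined from the time course.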
# [3] = tested on: Epidermal growth factor receptor (Homo sapiens), P00533 [L858R,T790M]; assay: Binding affinity to recombinant human EGFR L858R/T790M mutant kinase domain assessed as fluorescent band formation at 2 uM pretreated with compound followed by subsequent addition of copper-catalyzed azide-alkyne cyclo with rhodamine azide measured after 72 hrs by coomassie brilliant blue staining based in-gel fluorescence assay
# [4] = tested on: Epidermal growth factor receptor (Homo sapiens), P00533 [L858R,T790M]; assay: Irreversible inhibition of EGFR L858R/T790M mutant in human H1975 cells assessed as reduction in autophosphorylation at Y1068 residue at 10 nM measured after 8 hrs post compound washout by Western blot analysis; format: cell-based
# In short: (§1)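 H1975 cells were treated at 10 nM, and EGFR Y1068 autophosphorylation was assessed by western blot. For irreversibility, compound was washed out of the culture medium and phospho-EGFR was examined for at least 8 h afterwards.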
# Homo sapiens = species on record: Homo sapiens; assay: Selectivity index, ratio of IC50 for wild type EGFR (unknown origin) to IC50 for human EGFR L858R/T790M mutant expressed in baculovirus infected insect cells
# [5] = tested on: Epidermal growth factor receptor (Homo sapiens), P00533 [L858R,T790M]; assay: Binding affinity to recombinant human EGFR L858R/T790M mutant kinase domain expressed in baculovirus infected insect cells assessed as covalent bond formation between protein Cys797 residue-compound by LC-MS/MS analysis
# [6] = Mean residence time in BALB/c mouse at 25 mg/kg, po administered as single dose measured at 2 hrs; format: ADME, organism-based; details: in vivo
# In short: (§2)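 Mice received a single oral dose of 25 mg/kg. Plasma compound levels were followed over time, giving peak concentration with its time and mean residence time.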
# [7] = Cmax in BALB/c mouse at 25 mg/kg, po administered as single dose measured at 2 hrs; format: ADME, organism-based; parameters: dose 25 mg/kg, route oral; details: in vivo; in short: as §2
# [8] = tested on: Epidermal growth factor receptor (Homo sapiens), P00533 [L858R,T790M]; assay: Inhibition of EGFR L858R/T790M mutant in human H1975 cells assessed as reduction in autophosphorylation at Y1068 residue at 10 nM by Western blot analysis; format: cell-based; in short: as §1
# [9] = tested on: Epidermal growth factor receptor (Homo sapiens), P00533 [L858R,T790M]; assay: Binding affinity to recombinant human EGFR L858R/T790M mutant kinase domain assessed as compound-protein adduct formation at 2 uM pretreated with compound followed by subsequent addition of copper-catalyzed azide-alkyne cyclo with rhodamine azide measured after 72 hrs by coomassie brilliant blue staining based in-gel fluorescence assay
# [10] = biological target: Epidermal growth factor receptor (Homo sapiens) (UniProt P00533); assay: Competitive binding affinity to EGFR in human H1975 cells assessed as protein labeling at 1 uM pretreated with compound followed by subsequent addition of copper-catalyzed azide-alkyne cyclo with rhodamine azide by in-gel fluorescence assay; format: cell-based; details: TDE = time-dependent effect
# In short: (§3)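 H1975 cells were labeled over time with 1 µM alkyne probe, with incubations extending to 10 h. Labeled proteins were conjugated to rhodamine-azide by copper-catalyzed azide-alkyne cycloaddition and read by in-gel fluorescence.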
# [11] = tested on: Epidermal growth factor receptor (Homo sapiens), P00533 [L858R,T790M]; assay: Competitive binding affinity to EGFR L858R/T790M mutant in human H1975 cells assessed as fluorescent band formation at 5 uM pretreated with compound followed by subsequent addition of copper-catalyzed azide-alkyne cyclo with rhodamine azide measured after 1 hr in presence of osimertinib by in-gel fluorescence assay; format: cell-based
# In short: (§4)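 H1975 cells were incubated with the alkyne CFA probe for 1 h at 37 °C. Labeled proteins were clicked to rhodamine-azide by CuAAC and resolved by in-gel fluorescence, with EGFR taken as the 175 kDa band. For competition, excess osimertinib was present. Labeling was also run across probe concentrations, including 1–10 µM.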
# [12] = tested on: Epidermal growth factor receptor (Homo sapiens), P00533 [L858R,T790M]; assay: Binding affinity to recombinant human EGFR L858R/T790M mutant kinase domain assessed as stability of compound-protein adduct at 2 uM pretreated with compound followed by subsequent addition of copper-catalyzed azide-alkyne cyclo with rhodamine azide measured after 24 hrs by coomassie brilliant blue staining based in-gel fluorescence assay
# [13] = biological target: Epidermal growth factor receptor (Homo sapiens) (UniProt P00533); assay: Competitive binding affinity to wild type EGFR expressed in human H292 cells assessed as protein labeling pretreated with compound followed by subsequent addition of copper-catalyzed azide-alkyne cyclo with rhodamine azide incubated for 2 hrs by in-gel fluorescence assay; format: cell-based
# [14] = tested on: Epidermal growth factor receptor (Homo sapiens), P00533 [L858R,T790M]; assay: Competitive binding affinity to EGFR L858R/T790M in human H1975 cells assessed as fluorescent band formation by measuring molecular weight at 5 uM pretreated with compound followed by subsequent addition of copper-catalyzed azide-alkyne cyclo with rhodamine azide measured after 1 hr by in-gel fluorescence assay; format: cell-based; in short: as §4
# [15] = biological target: Epidermal growth factor receptor (Homo sapiens) (UniProt P00533); assay: Binding affinity to wild type EGFR expressed in human H292 cells assessed as protein labeling at 1 uM measured after 1 hr by pull down based Western blot analysis
# [16] = biological target: Epidermal growth factor receptor (Homo sapiens) (UniProt P00533); assay: Competitive binding affinity to wild type EGFR expressed in human H292 cells assessed as protein labeling at 1 uM pretreated with compound followed by subsequent addition of copper-catalyzed azide-alkyne cyclo with rhodamine azide by in-gel fluorescence assay; format: cell-based; details: TDE = time-dependent effect
# [17] = biological target: Epidermal growth factor receptor (Homo sapiens) (UniProt P00533); assay: Competitive binding affinity to wild type EGFR expressed in human HEK293 cells assessed as protein labeling at 1 uM pretreated with compound followed by subsequent addition of copper-catalyzed azide-alkyne cyclo with rhodamine azide by in-gel fluorescence assay; format: cell-based; details: TDE = time-dependent effect
# [18] = tested on: Epidermal growth factor receptor (Homo sapiens), P00533 [L858R,T790M]; assay: Binding affinity to EGFR L858R/T790M mutant expressed in human H1975 cells assessed as protein labeling at 1 uM measured after 1 hr by pull down based Western blot analysis
# [19] = biological target: Epidermal growth factor receptor (Homo sapiens) (UniProt P00533); assay: Competitive binding affinity to wild type EGFR expressed in human HEK293 cells assessed as protein labeling pretreated with compound followed by subsequent addition of copper-catalyzed azide-alkyne cyclo with rhodamine azide incubated for 2 hrs by in-gel fluorescence assay; format: cell-based
# [20] = biological target: Epidermal growth factor receptor (Homo sapiens) (UniProt P00533); assay: Competitive binding affinity to wild type EGFR expressed in human H292 cells assessed as SILAC ratio at 5 uM measured after 2 hrs by MS analysis; format: cell-based
# [21] = biological target: Epidermal growth factor receptor (Homo sapiens) (UniProt P00533); assay: Competitive binding affinity to EGFR in human H1975 cells assessed as protein labeling pretreated with compound followed by subsequent addition of copper-catalyzed azide-alkyne cyclo with rhodamine azide measured after 1 hr by in-gel fluorescence assay; format: cell-based; in short: as §4
# [22] = biological target: Epidermal growth factor receptor (Homo sapiens) (UniProt P00533); assay: Competitive binding affinity to EGFR in human H1975 cells assessed as protein labeling at 1 uM pretreated with compound followed by subsequent addition of copper-catalyzed azide-alkyne cyclo with rhodamine azide incubated for 10 hrs by in-gel fluorescence assay; format: cell-based; in short: as §3
# [23] = tested on: Epidermal growth factor receptor (Homo sapiens), P00533 [L858R,T790M]; assay: Binding affinity to recombinant human EGFR L858R/T790M mutant kinase domain assessed as rapid covalent modification at 2 uM pretreated with compound followed by subsequent addition of copper-catalyzed azide-alkyne cyclo with rhodamine azide measured after 72 hrs by coomassie brilliant blue staining based in-gel fluorescence assay
# [24] = tested on: Epidermal growth factor receptor (Homo sapiens), P00533 [L858R,T790M]; assay: Competitive binding affinity to EGFR L858R/T790M mutant expressed in human H1975 cells assessed as SILAC ratio at 5 uM measured after 2 hrs by MS analysis; format: cell-based
# In short: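 SILAC mass spectrometry in isotopically labeled H1975 cells treated with the probe at 5 µM for 2 h at 37 °C, followed by streptavidin enrichment. Reported values are log2 median SILAC ratios (probe/DMSO or probe/probe) from triplicate MS analyses of a single enriched sample.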
smiles,measurement,setting,value
COc1cc(N(C)CCN(C)C)c(NC(=O)C(F)Cl)cc1Nc1ncc(Cl)c(-c2c[nH]c3ccccc23)n1 (centres undefined),IC50,NCI-H1975,0.05 µM
COc1cc(N(C)CCN(C)C)c(NC(=O)C(F)Cl)cc1Nc1ncc(C(F)(F)F)c(-c2c[nH]c3ccccc23)n1 (centres undefined),IC50,NCI-H292,0.57 µM
same,Ratio IC50,[1],17.3
same,IC50,NCI-H1975,0.033 µM
CNC(=O)[C@H](CSC(F)C(=O)N[C@@H](C)C(=O)Nc1cc(Nc2ncc(C(F)(F)F)c(-c3c[nH]c4ccccc34)n2)c(OC)cc1N(C)CCN(C)C)NC(C)=O (some centres undefined),half-life,[2],11.2 h
COc1cc(N(C)CCN(C)C)c(NC(=O)[C@@H]2CCN2C(=O)C(F)Cl)cc1Nc1ncc(Cl)c(-c2c[nH]c3ccccc23)n1 (some centres undefined),IC50,NCI-H1975,0.38 µM
COc1cc(N(C)CCN(C)C)c(NC(=O)[C@@H](C)NC(=O)C(F)Cl)cc1Nc1ncc(Cl)c(-c2c[nH]c3ccccc23)n1 (some centres undefined),IC50,NCI-H1975,0.44 µM
COc1cc(N(C)CCN(C)C)c(NC(=O)[C@H](C)NC(=O)C(F)Cl)cc1Nc1ncc(C(F)(F)F)c(-c2c[nH]c3ccccc23)n1 (some centres undefined),IC50,NCI-H292,1.37 µM
same,Activity,[3],Active
same,inhibition,[4],Active
same,Ratio IC50,Homo sapiens,44.7
same,Activity,[5],Active
same,Ratio IC50,[1],91.3
same,half-life,[2],49.4 h
same,MRT,[6],8.9 h
same,Cmax,[7],0.51 µM
same,IC50,NCI-H1975,0.015 µM
same,inhibition,[8],Active
same,Activity,[9],Active
COc1cc(N(C)CCN(C)C)c(NC(=O)CNC(=O)C(F)Cl)cc1Nc1ncc(Cl)c(-c2c[nH]c3ccccc23)n1 (centres undefined),IC50,NCI-H1975,0.13 µM
COc1cc(N(C)CCN(C)C)c(NC(=O)[C@H](C)NC(C)=O)cc1Nc1ncc(C(F)(F)F)c(-c2c[nH]c3ccccc23)n1,IC50,NCI-H292,3.59 µM
same,Ratio IC50,[1],7.8
same,IC50,NCI-H1975,0.46 µM
C#CCCN(C)CCN(C)c1cc(OC)c(Nc2ncc(C(F)(F)F)c(-c3c[nH]c4ccccc34)n2)cc1NC(=O)[C@H](C)NC(=O)C(F)Cl (some centres undefined),Activity,[10],Tde
same,Activity,[11],inactive
same,Activity,[12],Active
same,Activity,[13],Dose-dependent effect
same,Activity,[14],175 kDa
same,Activity,[15],Active
same,Activity,[16],Tde
same,Activity,[17],Tde
same,Activity,[18],Active
same,IC50,NCI-H1975,0.051 µM
same,Activity,[19],Dose-dependent effect
same,log(ratio),[20],3.2
same,Activity,[21],Dose-dependent effect
same,Activity,[22],Active
C#CCCN(C)CCN(C)c1cc(OC)c(Nc2nccc(-c3cn(C)c4ccccc34)n2)cc1NC(=O)C=C,Activity,[10],Tde
same,Activity,[23],Active
same,Activity,[15],Active
same,Activity,[18],Active
same,IC50,NCI-H1975,0.072 µM
same,log(ratio),[24],-0.059
same,Activity,[21],Dose-dependent effect
COc1cc(N(C)CCN(C)C)c(NC(=O)[C@H](CO)NC(=O)C(F)Cl)cc1Nc1ncc(Cl)c(-c2c[nH]c3ccccc23)n1 (some centres undefined),IC50,NCI-H1975,0.32 µM
COc1cc(N(C)CCN(C)C)c(NC(=O)[C@H](CC(C)C)NC(=O)C(F)Cl)cc1Nc1ncc(Cl)c(-c2c[nH]c3ccccc23)n1 (some centres undefined),IC50,NCI-H1975,0.052 µM
C=CC(=O)Nc1cc(Nc2nccc(-c3cn(C)c4ccccc34)n2)c(OC)cc1N(C)CCN(C)C [OSIMERTINIB],IC50,NCI-H292,0.22 µM
COc1cc(N(C)CCN(C)C)c(NC(=O)[C@H](C)NC(=O)C(F)Cl)cc1Nc1ncc(Cl)c(-c2c[nH]c3ccccc23)n1 (some centres undefined),IC50,NCI-H292,0.71 µM
same,Ratio IC50,[1],22.9
same,IC50,NCI-H1975,0.031 µM
COc1cc(N(C)CCN(C)C)c(NC(=O)[C@@H]2CCCN2C(=O)C(F)Cl)cc1Nc1ncc(Cl)c(-c2c[nH]c3ccccc23)n1 (some centres undefined),IC50,NCI-H1975,0.056 µM
COc1cc(N(C)CCN(C)C)c(NC(=O)[C@@H]2C[C@@H](O)CN2C(=O)C(F)Cl)cc1Nc1ncc(Cl)c(-c2c[nH]c3ccccc23)n1 (some centres undefined),IC50,NCI-H1975,0.15 µM
